The record followed here is ChEMBL document CHEMBL1129275, “Synthesis and in vitro and in vivo characteristics of an iodinated analogue of the beta-adrenoceptor antagonist carazolol” (J Med Chem, 1996).

Conditions in all cases: in vivo
The test system of series [1] is Oryctolagus cuniculus. Nature of the series: Biodistribution pattern of [123I]- ligand was evaluated in right ventricular muscle of anesthetized rabbit after Intravenous injection of 50 uCi after 2 hr. The format is ADME, organism-based, Muscle tissue. Summed up:
(§1)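 Male New Zealand white rabbits (2.5–3.5 kg), anesthetized with xylazine 5 mg/kg plus ketamine 30 mg/kg im, given 50 µCi radioligand (specific activity >5000 Ci/mmol) iv via ear vein. Euthanized at set times by pentobarbital 200 mg/kg im, n = 3/time point. Organs removed and weighed, gamma-counted, decay/weight corrected; expressed as % ID x kg body weight/g tissue, mean ± SEM.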

Series [2] has as its system Oryctolagus cuniculus. The experiment in a line: Biodistribution pattern of [123I]- ligand was evaluated in spleen of anesthetized rabbit after Intravenous injection of 50 uCi after 2 hr. The class given is ADME, organism-based. Put shortly: as §1
Series [3] deals with Oryctolagus cuniculus. The experiment in a line: Cerebral biodistribution pattern of [123I]- ligand was evaluated in frontal cortex of anesthetized rabbit after Intravenous injection of 50 uCi after 2 hr. The class given is ADME, organism-based. Put shortly:
as §1

Series [4] deals with Oryctolagus cuniculus. The experiment in a line: Biodistribution pattern of [123I]- ligand was evaluated in fat of anesthetized rabbit after Intravenous injection of 50 uCi after 2 hr. The format is ADME, organism-based, Adipose tissue. Put shortly:
(§2)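 Male New Zealand white rabbits, 2.5–3.5 kg, anesthetized with 5 mg/kg xylazine plus 30 mg/kg ketamine im. Each received 50 uCi radioligand (specific activity > 5000 Ci/mmol) iv via ear vein. Animals were killed with 200 mg/kg pentobarbital im at the set time. Blood was drawn by intracardiac puncture and organs weighed. Gamma counting was decay-corrected, expressed as %ID x kg body weight/g tissue, mean ± SEM, n = 3/time point.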

Series [5] has as its system Oryctolagus cuniculus. The experiment in a line: Biodistribution pattern of [123I]- ligand was evaluated in left atrial muscle of anesthetized rabbit after Intravenous injection of 50 uCi after 2 hr. The format is ADME, organism-based, Muscle tissue. Summed up: as §2
Series [6] relates to Oryctolagus cuniculus. The experiment in a line: Biodistribution pattern of [123I]- ligand was evaluated in right atrial muscle of anesthetized rabbit after Intravenous injection of 50 uCi after 2 hr. The format is ADME, organism-based, Muscle tissue. Summed up: as §1
Series [7] deals with Oryctolagus cuniculus. Nature of the series: Biodistribution pattern of [123I]- ligand was evaluated in blood of anesthetized rabbit after Intravenous injection of 50 uCi after 2 hr. The class given is ADME, organism-based. Summed up:
as §2

Series [8] relates to Oryctolagus cuniculus. Nature of the series: Cerebral biodistribution pattern of [123I]- ligand was evaluated in pituitary gland of anesthetized rabbit after Intravenous injection of 50 uCi after 2 hr. The class given is ADME, organism-based. Put shortly:
as §1

The subject of series [9] is Oryctolagus cuniculus. The experiment in a line: Cerebral biodistribution pattern of [123I]- ligand was evaluated in cerebellum of anesthetized rabbit after Intravenous injection of 50 uCi after 2 hr. The format is ADME, organism-based. Put shortly: as §1
In series [10] the test system is Oryctolagus cuniculus. Nature of the series: Cerebral biodistribution pattern of [123I]- ligand was evaluated in striatum of anesthetized rabbit after Intravenous injection of 50 uCi after 2 hr. The class given is ADME, organism-based. Summed up: as §1
Series [11] has as its system Oryctolagus cuniculus. The experiment in a line: Cerebral biodistribution pattern of [123I]- ligand was evaluated in hypothalamus of anesthetized rabbit after Intravenous injection of 50 uCi after 2 hr. The class given is ADME, organism-based. Put shortly:
as §1

For series [12], the system named is Oryctolagus cuniculus. The experiment in a line: Biodistribution pattern of [123I]- ligand was evaluated in lung of anesthetized rabbit after Intravenous injection of 50 uCi after 2 hr. The class given is ADME, organism-based. Put shortly:
as §2

Series [13] concerns Oryctolagus cuniculus. Nature of the series: Biodistribution pattern of [123I]- ligand was evaluated in muscle of anesthetized rabbit after Intravenous injection of 50 uCi after 2 hr. The class given is ADME, organism-based, Muscle tissue. Put shortly: as §2
Series [14] has as its system Oryctolagus cuniculus. Nature of the series: […] biodistribution pattern of [123I]- ligand was evaluated in kidney of anesthetized rabbit after Intravenous injection of 50 uCi after 2 hr. The class given is ADME, organism-based. Put shortly:
as §1

Series [15] deals with Oryctolagus cuniculus. Nature of the series: Cerebral biodistribution pattern of [123I]- ligand was evaluated in thalamus of anesthetized rabbit after Intravenous injection of 50 uCi after 2 hr. The format is ADME, organism-based. Summed up:
as §1

Series [16] concerns Oryctolagus cuniculus. Nature of the series: Biodistribution pattern of [123I]- ligand was evaluated in liver of anesthetized rabbit after Intravenous injection of 50 uCi after 2 hr. The class given is ADME, organism-based. Put shortly:
as §2

Series [17] concerns Oryctolagus cuniculus. Nature of the series: Biodistribution pattern of [123I]- ligand was evaluated in left ventricular muscle of anesthetized rabbit after Intravenous injection of 50 uCi after 2 hr. The format is ADME, organism-based, Muscle tissue. Summed up: as §2
For series [18], the system named is Oryctolagus cuniculus. Nature of the series: Biodistribution pattern of [123I]- ligand was evaluated in intestine of anesthetized rabbit after Intravenous injection of 50 uCi after 2 hr. The format is ADME, organism-based. Put shortly: as §2

A value given as a limit tells only on which side of the number the result lay.

As to `CC(C)(C)NCC(O)COc1cccc2[nH]c(=O)[nH]c12` (stereo not given) [CGP-12177], the “ID x kg of body weight/g of tissue” value in series [1] is less than 0.08%; in series [2], 0.12%; in series [3], 0.1%; in series [4], 0.04%; in series [5], less than 0.05%; in [6], less than 0.05%. In addition, the “ID x kg of body weight/g of tissue” value is listed as 0.01% in [7]; 0.07% in [8]; 0.17% in series [9]; 0.08% in series [10]; 0.06% in series [11]; less than 0.8% in series [12]. The “ID x kg of body weight/g of tissue” value is less than 0.03% in series [13]; 0.09% in [14]; 0.06% in [15]; 0.1% in series [16]; less than 0.08% in series [17]; 0.46% in [18].

Regarding `CC(C)NCC(O)COc1cccc2ccccc12` (stereo not given) [PROPRANOLOL], the “ID x kg of body weight/g of tissue” value in series [1] is less than 0.09%; in series [2] it was 0.1%; in [3], less than 0.05%; in series [4], 0.04%; in [5] it was less than 0.07%; in series [6] it was less than 0.07%. In addition, the “ID x kg of body weight/g of tissue” value was 0.01% in series [7]; 0.06% in [8]; less than 0.04% in [9]; less than 0.04% in series [10]; 0.04% in series [11]; less than 0.03% in series [13]. The “ID x kg of body weight/g of tissue” value in series [14] is 0.1%; in series [15], 0.04%; in [16], 0.1%; in [17], less than 0.09%; in series [18], 0.29%.
